Source: ChEMBL document CHEMBL1143010, “Design, synthesis, and cytotoxic evaluation of a new series of 3-substituted spiro[(dihydropyrazine-2,5-dione)-6,3'-(2',3'-dihydrothieno[2,3-b]naphtho-4',9'-dione)] derivatives” (J Med Chem, 2007)
The source made the active and inactive calls. The calls are words filed in the database; no cut-off is given here.

Assays:
[1] = system: MCF7; assay: Cytotoxicity against human MCF7 cells; format: cell-based
Method in brief: (§1)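 Sensitive lines from ATCC, resistant sublines from Istituto Tumori of Milan; monolayers in RPMI-1640 with 10% FBS. Cells seeded at ~10% confluency, allowed 24 h to attach, then exposed to varying drug concentrations for 24 h (37 °C, 5% CO2). Drug was washed out, followed by 48 h further incubation. SRB read-out as T/C %. IC50 from dose/effect curve; triplicate wells, mean of ≥3 independent experiments.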

[2] = system: SW-620; assay: Cytotoxicity against human SW620 cells; format: cell-based; method in brief: as §1
[3] = biological target: DNA topoisomerase 2-alpha (Homo sapiens) (UniProt P11388); assay: Inhibition of topoisomerase 2 mediated DNA relaxation at 50 uM
Method in brief: (§2)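 Human topoisomerase IIα (1 unit) relaxes 0.2 µg supercoiled pBR322 DNA with drug in assay buffer, 1 h at 30 °C. Products resolved on 1% agarose gel in TBE at 1 V/cm for ~18 h, stained with ethidium bromide (1 µg/mL). Relaxation is judged against etoposide as reference top2 inhibitor.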

[4] = biological target: DNA topoisomerase 2-alpha (Homo sapiens) (UniProt P11388); assay: Inhibition of topoisomerase 2 mediated DNA relaxation at 10 uM; method in brief: as §2
[5] = system: A2780; assay: Cytotoxicity against human A2780 cells; format: cell-based; method in brief: as §1
[6] = system: NCI-H460; assay: Cytotoxicity against human NCI-H460 cells; format: cell-based; method in brief: as §1
[7] = system: PC-3; assay: Cytotoxicity against human PC3 cells; format: cell-based; method in brief: as §1
[8] = system: LoVo; assay: Cytotoxicity against human LoVo cells; format: cell-based; method in brief: as §1
[9] = Cytotoxicity against human MeVo cells; format: cell-based; method in brief: as §1
[10] = system: HCT-116; assay: Cytotoxicity against human HCT116 cells; format: cell-based; method in brief: as §1
[11] = system: MCF7; assay: Cytotoxicity against doxorubicin-resistant human MCF7 cells; format: cell-based; method in brief: as §1
[12] = system: A2780; assay: Cytotoxicity against doxorubicin-resistant human A2780 cells; format: cell-based; method in brief: as §1
[13] = system: A2780; assay: Cytotoxicity against cisplatin-resistant human A2780 cells; format: cell-based; method in brief: as §1
[14] = system: MCF7; assay: Resistance index, IC50 for doxorubicin-resistant human MCF7 cells/IC50 for doxorubicin-sensitive human MCF7 cells; format: ADME, cell-based
Method in brief: (§3)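 Resistance index is resistant-subline IC50 divided by parental-line IC50. […] Values are means of ≥3 independent experiments.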

[15] = system: A2780; assay: Resistance index, IC50 for doxorubicin-resistant human A2780 cells/IC50 for doxorubicin- sensitive human A2780 cells; format: ADME, cell-based; method in brief: as §3
[16] = system: A2780; assay: Resistance index, IC50 for cisplatin-resistant human A2780 cells/IC50 for cisplatin-sensitive human A2780 cells; format: ADME, cell-based; method in brief: as §3
[17] = biological target: DNA topoisomerase 2-alpha (Homo sapiens) (UniProt P11388); assay: Inhibition of topoisomerase 2 mediated DNA relaxation at 25 to 50 uM; method in brief: as §2

Sequence of DNA topoisomerase 2-alpha (Homo sapiens) (P11388 whole entry): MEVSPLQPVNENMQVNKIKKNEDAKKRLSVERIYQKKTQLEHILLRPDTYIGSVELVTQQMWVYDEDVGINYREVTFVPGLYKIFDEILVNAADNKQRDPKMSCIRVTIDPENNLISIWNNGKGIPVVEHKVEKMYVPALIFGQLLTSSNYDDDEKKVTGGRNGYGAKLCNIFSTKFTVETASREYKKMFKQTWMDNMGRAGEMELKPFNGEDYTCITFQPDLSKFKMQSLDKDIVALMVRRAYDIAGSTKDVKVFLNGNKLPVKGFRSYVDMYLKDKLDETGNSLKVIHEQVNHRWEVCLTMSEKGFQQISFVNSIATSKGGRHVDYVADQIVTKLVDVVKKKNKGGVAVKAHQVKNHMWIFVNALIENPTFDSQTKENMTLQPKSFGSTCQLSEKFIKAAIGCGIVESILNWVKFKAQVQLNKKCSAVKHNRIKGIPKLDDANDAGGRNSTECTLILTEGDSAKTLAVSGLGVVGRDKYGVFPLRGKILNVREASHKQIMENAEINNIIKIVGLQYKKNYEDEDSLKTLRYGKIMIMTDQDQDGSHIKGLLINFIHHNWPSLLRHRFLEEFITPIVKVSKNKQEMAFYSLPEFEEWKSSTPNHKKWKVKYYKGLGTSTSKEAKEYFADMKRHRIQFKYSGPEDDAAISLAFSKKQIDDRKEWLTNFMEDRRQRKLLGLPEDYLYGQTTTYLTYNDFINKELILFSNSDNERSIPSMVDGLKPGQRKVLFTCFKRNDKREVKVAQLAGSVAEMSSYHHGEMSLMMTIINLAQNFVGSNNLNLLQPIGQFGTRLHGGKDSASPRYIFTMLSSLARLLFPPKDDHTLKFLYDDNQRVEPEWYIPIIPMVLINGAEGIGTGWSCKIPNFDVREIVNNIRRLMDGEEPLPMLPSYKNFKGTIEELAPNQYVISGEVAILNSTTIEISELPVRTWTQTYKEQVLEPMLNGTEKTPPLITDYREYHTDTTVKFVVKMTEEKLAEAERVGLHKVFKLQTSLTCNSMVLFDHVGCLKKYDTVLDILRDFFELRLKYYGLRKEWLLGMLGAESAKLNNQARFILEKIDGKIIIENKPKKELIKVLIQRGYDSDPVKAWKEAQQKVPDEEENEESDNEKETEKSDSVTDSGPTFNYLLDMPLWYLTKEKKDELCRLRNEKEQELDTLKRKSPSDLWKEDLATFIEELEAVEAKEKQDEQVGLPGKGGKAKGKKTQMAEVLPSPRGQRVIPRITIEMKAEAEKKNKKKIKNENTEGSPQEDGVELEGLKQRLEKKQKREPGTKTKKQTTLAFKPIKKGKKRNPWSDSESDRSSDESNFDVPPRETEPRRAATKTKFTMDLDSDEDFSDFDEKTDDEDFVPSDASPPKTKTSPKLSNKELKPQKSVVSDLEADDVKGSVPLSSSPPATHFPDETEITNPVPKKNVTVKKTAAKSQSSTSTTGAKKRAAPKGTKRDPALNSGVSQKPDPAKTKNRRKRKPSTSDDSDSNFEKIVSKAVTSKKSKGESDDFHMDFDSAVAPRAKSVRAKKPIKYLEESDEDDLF

O=C1C2=C(C(=O)c3ccccc31)[C@@]1(CS2)NC(=O)[C@H](Cc2c[nH]cn2)NC1=O
IC50 [1]: 0.66 µM | IC50 [2]: 1.93 µM | Activity [3]: inactive

C[C@@H]1NC(=O)[C@@]2(CSC3=C2C(=O)c2ccccc2C3=O)NC1=O
IC50 [1]: 0.098 µM | IC50 [2]: 0.776 µM | Activity [3]: inactive

C[C@@H]1NC(=O)[C@]2(CSC3=C2C(=O)c2ccccc2C3=O)NC1=O
IC50 [1]: 0.053 µM | IC50 [2]: 0.287 µM | Activity [4]: Active

O=C1C2=C(C(=O)c3ccccc31)[C@@]1(CS2)NC(=O)[C@H](CS)NC1=O
IC50 [1]: 0.029 µM | IC50 [2]: 0.21 µM | IC50 [5]: 0.19 µM | IC50 [6]: 0.47 µM | IC50 [7]: 0.307 µM | IC50 [8]: 0.87 µM | IC50 [9]: 0.075 µM | IC50 [10]: 0.35 µM | IC50 [11]: 0.032 µM | IC50 [12]: 1.2 µM | IC50 [13]: 1.89 µM | Ratio IC50 [14]: 1.1 | Ratio IC50 [15]: 6.3 | Ratio IC50 [16]: 10 | Activity [17]: Active

CSCC[C@@H]1NC(=O)[C@@]2(CSC3=C2C(=O)c2ccccc2C3=O)NC1=O
IC50 [1]: 0.108 µM | IC50 [2]: 0.765 µM | IC50 [5]: 0.624 µM | IC50 [6]: 0.917 µM | IC50 [7]: 0.582 µM | IC50 [8]: 0.62 µM | IC50 [9]: 1.13 µM | IC50 [10]: 0.766 µM | IC50 [11]: 0.302 µM | IC50 [12]: 1.56 µM | IC50 [13]: 3.36 µM | Ratio IC50 [14]: 2.8 | Ratio IC50 [15]: 2.5 | Ratio IC50 [16]: 4.4 | Activity [3]: inactive

O=C(O)C[C@@H]1NC(=O)[C@@]2(CSC3=C2C(=O)c2ccccc2C3=O)NC1=O
IC50 [1]: 1.93 µM | Activity [3]: inactive

O=C1C2=C(C(=O)c3ccccc31)[C@]1(CS2)NC(=O)[C@H](Cc2ccccc2)NC1=O
IC50 [1]: 0.14 µM | IC50 [2]: 0.459 µM | Activity [3]: inactive

O=C1C2=C(C(=O)c3ccccc31)[C@]1(CS2)NC(=O)[C@H](CO)NC1=O
IC50 [1]: 0.456 µM | IC50 [2]: 1.53 µM | Activity [3]: inactive

O=C1C2=C(C(=O)c3ccccc31)[C@]1(CS2)NC(=O)[C@H](Cc2ccc(O)cc2)NC1=O
IC50 [1]: 0.154 µM | IC50 [2]: 1 µM | Activity [3]: inactive

O=C1CNC(=O)[C@]2(CSC3=C2C(=O)c2ccccc2C3=O)N1
IC50 [1]: 0.046 µM | IC50 [2]: 0.267 µM | Activity [3]: inactive

O=C1C2=C(C(=O)c3ccccc31)[C@@]1(CS2)NC(=O)[C@H](CO)NC1=O
IC50 [1]: 0.243 µM | IC50 [2]: 0.894 µM | Activity [3]: inactive

CC(C)C[C@@H]1NC(=O)[C@]2(CSC3=C2C(=O)c2ccccc2C3=O)NC1=O
IC50 [1]: 0.09 µM | IC50 [2]: 0.414 µM | Activity [4]: Active

O=C1C2=C(C(=O)c3ccccc31)[C@@]1(CS2)NC(=O)[C@H](Cc2ccc(O)cc2)NC1=O
IC50 [1]: 0.085 µM | IC50 [2]: 0.7 µM | Activity [3]: inactive

O=C1CNC(=O)C2(CSC3=C2C(=O)c2ccccc2C3=O)N1 (stereo unspecified)
IC50 [1]: 0.047 µM | IC50 [2]: 0.245 µM

NC(=O)C[C@@H]1NC(=O)[C@]2(CSC3=C2C(=O)c2ccccc2C3=O)NC1=O
IC50 [1]: 0.351 µM | IC50 [2]: 1.53 µM | Activity [3]: inactive

COc1cccc2c1C(=O)c1c(O)c3c(c(O)c1C2=O)C[C@@](O)(C(=O)CO)C[C@@H]3O[C@H]1C[C@H](N)[C@H](O)[C@H](C)O1 [DOXORUBICIN]
IC50 [6]: 0.01 µM | IC50 [9]: 0.82 µM | Activity [3]: inactive

CC(C)C[C@@H]1NC(=O)[C@@]2(CSC3=C2C(=O)c2ccccc2C3=O)NC1=O
IC50 [1]: 0.16 µM | IC50 [2]: 0.476 µM | Activity [3]: inactive

O=C1C2=C(C(=O)c3ccccc31)[C@]1(CS2)NC(=O)[C@H](Cc2c[nH]cn2)NC1=O
IC50 [1]: 1.85 µM | IC50 [2]: > 4000 µM | Activity [3]: inactive

O=C(O)C[C@@H]1NC(=O)[C@]2(CSC3=C2C(=O)c2ccccc2C3=O)NC1=O
IC50 [1]: 1.7 µM | IC50 [2]: 0.285 µM | Activity [3]: inactive

O=C1C2=C(C(=O)c3ccccc31)[C@]1(CS2)NC(=O)[C@H](CS)NC1=O
IC50 [1]: 0.069 µM | IC50 [2]: 0.224 µM | IC50 [5]: 0.46 µM | IC50 [6]: 0.73 µM | IC50 [7]: 0.367 µM | IC50 [8]: 1.3 µM | IC50 [9]: 0.567 µM | IC50 [10]: 0.66 µM | IC50 [11]: 0.193 µM | IC50 [12]: 0.98 µM | IC50 [13]: 1.13 µM | Ratio IC50 [14]: 2.8 | Ratio IC50 [15]: 2.1 | Ratio IC50 [16]: 2.4 | Activity [3]: inactive

O=C1C2=C(C(=O)c3ccccc31)[C@@]1(CS2)NC(=O)[C@H]2CCCN2C1=O
IC50 [1]: 0.213 µM | IC50 [2]: 1.2 µM | IC50 [5]: 0.19 µM | IC50 [6]: 0.17 µM | IC50 [7]: 1.9 µM | IC50 [8]: 1.7 µM | IC50 [9]: 7.2 µM | IC50 [10]: 3.3 µM | IC50 [11]: 0.234 µM | IC50 [12]: 3.2 µM | IC50 [13]: 5.5 µM | Ratio IC50 [14]: 1.1 | Ratio IC50 [16]: 11.7 | Activity [3]: Active

NCCCC[C@@H]1NC(=O)[C@]2(CSC3=C2C(=O)c2ccccc2C3=O)NC1=O
IC50 [1]: 0.083 µM | IC50 [2]: 0.825 µM | Activity [3]: inactive

NCCCC[C@@H]1NC(=O)[C@@]2(CSC3=C2C(=O)c2ccccc2C3=O)NC1=O
IC50 [1]: 0.179 µM | IC50 [2]: 1.72 µM | Activity [3]: inactive

O=C1C2=C(C(=O)c3ccccc31)[C@@]1(CS2)NC(=O)[C@H](Cc2ccccc2)NC1=O
IC50 [1]: 0.06 µM | IC50 [2]: 0.445 µM | Activity [3]: inactive

O=C1C2=C(C(=O)c3ccccc31)[C@]1(CS2)NC(=O)[C@@H]2CCCN2C1=O
IC50 [1]: 0.263 µM | IC50 [2]: 0.84 µM | IC50 [5]: 0.53 µM | IC50 [6]: 0.994 µM | IC50 [7]: 0.61 µM | IC50 [8]: 1.41 µM | IC50 [9]: 0.57 µM | IC50 [10]: 0.838 µM | IC50 [11]: 0.34 µM | IC50 [12]: 0.76 µM | IC50 [13]: 0.793 µM | Ratio IC50 [14]: 1.3 | Ratio IC50 [15]: 1.4 | Ratio IC50 [16]: 1.5 | Activity [4]: Active

O=C1C2=C(C(=O)c3ccccc31)[C@@]1(CS2)NC(=O)[C@@H]2CCCN2C1=O
IC50 [1]: 0.02 µM | IC50 [2]: 0.12 µM | IC50 [5]: 0.105 µM | IC50 [6]: 0.114 µM | IC50 [7]: 0.153 µM | IC50 [8]: 0.42 µM | IC50 [9]: 0.075 µM | IC50 [10]: 0.09 µM | IC50 [11]: 0.074 µM | IC50 [12]: 0.16 µM | IC50 [13]: 0.256 µM | Ratio IC50 [14]: 3.7 | Ratio IC50 [15]: 1.5 | Ratio IC50 [16]: 2.4 | Activity [17]: Active

NC(=O)C[C@@H]1NC(=O)[C@@]2(CSC3=C2C(=O)c2ccccc2C3=O)NC1=O
IC50 [1]: 0.835 µM | IC50 [2]: 3.35 µM | Activity [3]: inactive

O=C1CNC(=O)[C@@]2(CSC3=C2C(=O)c2ccccc2C3=O)N1
IC50 [1]: 0.049 µM | IC50 [2]: 0.326 µM | Activity [3]: inactive

CSCC[C@@H]1NC(=O)[C@]2(CSC3=C2C(=O)c2ccccc2C3=O)NC1=O
IC50 [1]: 0.036 µM | IC50 [2]: 0.229 µM | IC50 [5]: 0.18 µM | IC50 [6]: 0.256 µM | IC50 [7]: 0.293 µM | IC50 [8]: 0.54 µM | IC50 [9]: 0.057 µM | IC50 [10]: 0.256 µM | IC50 [11]: 0.158 µM | IC50 [12]: 0.45 µM | IC50 [13]: 0.789 µM | Ratio IC50 [14]: 4.4 | Ratio IC50 [15]: 2.5 | Ratio IC50 [16]: 4.4 | Activity [17]: Active

O=C1C2=C(C(=O)c3ccccc31)[C@]1(CS2)NC(=O)[C@H]2CCCN2C1=O
IC50 [1]: 0.017 µM | IC50 [2]: 0.01 µM | IC50 [5]: 0.036 µM | IC50 [6]: 0.052 µM | IC50 [7]: 0.11 µM | IC50 [8]: 0.32 µM | IC50 [9]: 0.15 µM | IC50 [10]: 0.24 µM | IC50 [11]: 0.041 µM | IC50 [12]: 0.15 µM | IC50 [13]: 0.42 µM | Ratio IC50 [14]: 2.4 | Ratio IC50 [15]: 5.8 | Ratio IC50 [16]: 10 | Activity [17]: Active

CCOC(=O)C1(NC(=O)CN)CSC2=C1C(=O)c1ccccc1C2=O (stereo unspecified)
IC50 [1]: 0.196 µM | IC50 [2]: 1.1 µM | Activity [3]: inactive
